# From ChEMBL document CHEMBL1122744, “2-Chloroethyl (methylsulfonyl)methanesulfonate and related (methylsulfonyl)methanesulfonates. Antineoplastic activity in vivo” (J Med Chem, 1984)
# Where “and” joins values, the source holds several entries; their conditions need not be identical. Identical values can stand only once.
# Experiments:
# Mus musculus [1] = assay: Change in weight by day 5, obtained by subtracting treated groups of animals minus control groups of animals at dose 200 mg/kg in exp1.; format: functional; conditions: 200 mg/kg
# Procedure, shortened: (§1)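 Mice were inoculated ip with 10^6 P388 leukemia cells on day 0, when treated and control mice weighed 19–22 g. Treatment was given ip once daily on days 1–5, within about 5 min of preparing the solution or suspension. Groups of six (occasionally five) were treated, with 30 untreated inoculated mice as controls. The day-5 weight change is the mean treated change minus the mean control change.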
# Mus musculus [2] = assay: Change in weight by day 5, obtained by subtracting treated groups of animals minus control groups of animals at dose 100 mg/kg in exp2; format: functional; procedure, shortened: as §1
# Mus musculus [3] = assay: Change in weight by day 5, obtained by subtracting treated groups of animals minus control groups of animals at dose 150 mg/kg in exp2; format: functional; procedure, shortened: as §1
# Mus musculus [4] = assay: Change in weight by day 5, obtained by subtracting treated groups of animals minus control groups of animals at dose 50 mg/kg in exp1.; format: functional; procedure, shortened: as §1
# Mus musculus [5] = assay: Change in weight by day 5, obtained by subtracting treated groups of animals minus control groups of animals at dose 50 mg/kg in exp2; format: functional; procedure, shortened: as §1
# Mus musculus [6] = assay: Mortality by day 5 expressed as number of mice died to the total treated at dose 100 mg/kg in exp1; 0/6; format: ADME, organism-based; parameters: dose 100 mg/kg; conditions: in vivo
# Mus musculus [7] = assay: Mortality by day 5 expressed as number of mice died to the total treated at dose 100 mg/kg in exp2; 0/6; format: ADME, organism-based; parameters: dose 100 mg/kg; conditions: in vivo
# Mus musculus [8] = assay: Mortality by day 5 expressed as number of mice died to the total treated at dose 150 mg/kg in exp2; 0/6; format: ADME, organism-based; parameters: dose 150 mg/kg; conditions: in vivo
# Mus musculus [9] = assay: Median survival time of the treated control groups, in which there are no 30-day survivors at dose 150 mg/kg in exp2; format: functional
# Mus musculus [10] = assay: Median survival time of the treated control groups, in which there are no 30-day survivors at dose 200 mg/kg in exp1; format: functional
# Mus musculus [11] = assay: Median survival time of the treated control groups, in which there are no 30-day survivors at dose 100 mg/kg in exp1; format: functional
# Mus musculus [12] = assay: Median survival time of the treated control groups, in which there are no 30-day survivors at dose 100 mg/kg in exp2; format: functional
# Mus musculus [13] = assay: Mortality by day 5 expressed as number of mice died to the total treated at dose 200 mg/kg in exp1; 0/6; format: ADME, organism-based; parameters: dose 200 mg/kg; conditions: in vivo
# Mus musculus [14] = assay: Mortality by day 5 expressed as number of mice died to the total treated at dose 50 mg/kg in exp1; 0/6; format: ADME, organism-based; parameters: dose 50 mg/kg; conditions: in vivo
# Mus musculus [15] = assay: Median survival time of the treated control groups, in which there are no 30-day survivors at dose 50 mg/kg in exp1; format: functional
# Mus musculus [16] = assay: Median survival time of the treated control groups, in which there are no 30-day survivors at dose 50 mg/kg in exp2; format: functional
# Mus musculus [17] = assay: Median survival time of the untreated control groups, in which there are no 30-day survivors at dose 50 mg/kg in exp1; format: functional
# Mus musculus [18] = assay: Median survival time of the untreated control groups, in which there are no 30-day survivors at dose 100 mg/kg in exp1; format: functional
# Mus musculus [19] = assay: Median survival time of the untreated control groups, in which there are no 30-day survivors at dose 100 mg/kg in exp2; format: functional
# Mus musculus [20] = assay: Median survival time of the untreated control groups, in which there are no 30-day survivors at dose 150 mg/kg in exp2; format: functional
# Mus musculus [21] = assay: Median survival time of the untreated control groups, in which there are no 30-day survivors at dose 200 mg/kg in exp1; format: functional
# [22] = Ratio of median survival times for non-survivors at dose 50 mg/kg in exp2; format: functional
# Procedure, shortened: (§2)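 Mice were inoculated ip with 10^6 P388 leukemia cells on day 0. Groups of six (occasionally five) were dosed ip qd on days 1–5 with fresh suspensions; 30 mice served as untreated controls. Deaths were recorded daily up to day 60. T/C% compares the median survival of treated non-survivors (<60 days) with the control median. Medians used grouped data when there were no 30-day survivors, otherwise ungrouped data. t = toxic.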
# [23] = Ratio of median survival times for non-survivors at dose 100 mg/kg in exp2; format: functional; procedure, shortened: as §2
# [24] = Ratio of median survival times for non-survivors at dose 150 mg/kg in exp2; format: functional; procedure, shortened: as §2
# [25] = Ratio of median survival times for non-survivors at dose 200 mg/kg in exp1; t= toxic; format: ADME, organism-based; parameters: dose 200 mg/kg; conditions: in vivo; procedure, shortened: as §2
# [26] = Ratio of median survival times for non-survivors at dose 100 mg/kg in exp1; format: functional; parameters: unit: %; procedure, shortened: as §2
# [27] = Ratio of median survival times for non-survivors at dose 50 mg/kg in exp1; format: functional; parameters: unit: %; procedure, shortened: as §2
smiles,measurement,setting,value
CCOS(=O)(=O)CS(C)(=O)=O,Change in weight,Mus musculus [1],-5 and -3.4
same,Change in weight,Mus musculus [2],-4.3
same,Change in weight,Mus musculus [3],-5.4
same,Change in weight,Mus musculus [4],-1.4
same,Change in weight,Mus musculus [5],-1.8
same,Mortality,Mus musculus [6],0
same,Mortality,Mus musculus [7],0
same,Mortality,Mus musculus [8],0
same,Median survival time,Mus musculus [9],11
same,Median survival time,Mus musculus [10],6.9
same,Median survival time,Mus musculus [11],18
same,Median survival time,Mus musculus [12],17.9
same,Mortality,Mus musculus [13],0
same,Mortality,Mus musculus [14],0
same,Median survival time,Mus musculus [15],13.3
same,Median survival time,Mus musculus [16],14
same,Median survival time,Mus musculus [17],11.2
same,Median survival time,Mus musculus [18],11.2
same,Median survival time,Mus musculus [19],10.5
same,Median survival time,Mus musculus [20],10.5
same,Median survival time,Mus musculus [21],11.2
same,Ratio,[22],133
same,Ratio,[23],170
same,Ratio,[24],104
same,Ratio,[25],Toxic
same,Ratio,[26],160
same,Ratio,[27],118
